Molecules are shown by their SMILES. ≈ marks a conversion by molar mass, not a printed value. Calls of active or inactive are those of the source. The rule behind the calls is not given here.

One assay relates to Microbotryum violaceum. Nature of the assay: Antifungal activity against Microbotryum violaceum at 50 ug. Type of assay: functional, organism-based. In outline:
(§1)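 Agar diffusion assay against bacteria (Bacillus megaterium, Escherichia coli), fungi (Microbotryum violaceum, Eurotium repens, Mycotypha microsporum) and the green microalga Chlorella fusca.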

The test system of another assay is [Chlorella] fusca. Nature of the assay: Antialgal activity against 'Chlorella' fusca at 50 ug. Type of assay: functional, organism-based. To be noted: Scenedesmus fuscus. In outline:
as §1

Another assay deals with Priestia megaterium. Description: Antibacterial activity against Bacillus megaterium at 50 ug. In kind it is functional, organism-based. In a few lines:
as §1

In assay [1] the test system is Aspergillus pseudoglaucus. Nature of the assay: Antifungal activity against Eurotium repens at 50 ug. In kind it is functional, organism-based. In outline: as §1
Another assay deals with Mycotypha microspora. Description: Antifungal activity against Mycotypha microspora at 50 ug. Type of assay: functional, organism-based. In outline: as §1
In the next assay the test system is Escherichia coli. Description: Antibacterial activity against Escherichia coli at 50 ug. In kind it is functional, organism-based. In outline: as §1
Assay [2] can be described thus: Cytotoxicity against human HM02 cells. Type of assay: functional. In outline:
(§2)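 Cytotoxicity run to NCI standards on the human tumour lines HM02 (stomach carcinoma), HepG2 (liver carcinoma) and Huh7 (liver carcinoma with mutated p53).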

The test system of another assay is HepG2. Nature of the assay: Cytotoxicity against human HepG2 cells. In kind it is functional. In a few lines:
as §2

The test system of another assay is Huh-7. Nature of the assay: Cytotoxicity against human HuH7 cells. Type of assay: functional. In outline:
as §2

Turning to `COc1ccc(Cc2[nH]c(=N)n(C)c2Cc2cc(O)c(OC)c(O)c2)cc1`, the result (in the assay with Microbotryum violaceum; in assay [Chlorella] fusca; with Priestia megaterium; in assay [1]; with Mycotypha microspora; with Escherichia coli) was inactive.

In the case of `COc1ccc(Cc2[nH]c(=N)n(C)c2Cc2ccc(O)cc2)cc1`, the outcome (in the assay with Microbotryum violaceum; in assay [Chlorella] fusca; in the assay on Priestia megaterium; in assay [1]; in the assay on Mycotypha microspora; in the assay on Escherichia coli) was inactive.

For the compound `COc1ccc(Cc2cn(Cc3ccc(O)cc3)c(=N)n2C)cc1`, the outcome (in the assay on Microbotryum violaceum; in assay [Chlorella] fusca; in the assay with Priestia megaterium; in assay [1]; with Mycotypha microspora; in the assay with Escherichia coli) was inactive.

As usually defined, the GI50 is the concentration at which growth is held to half of that of the control. `COc1ccc(Cn2cc(Cc3ccc(OC)c(OC)c3)nc2/N=C2/NC(=O)N(C)C2=O)cc1` [ISONAAMIDINE E]: the result (with Microbotryum violaceum; in assay [Chlorella] fusca; in the assay with Priestia megaterium; in [1]; in the assay with Mycotypha microspora; in the assay with Escherichia coli) was inactive. Besides, the GI50 in assay [2] stood at 7 µg/mL (≈ 15.1 µM); in the assay with HepG2, 7 µg/mL (≈ 15.1 µM); in the assay on Huh-7 it was 1.3 µg/mL (≈ 2.8 µM).

For `COc1ccc(Cn2cc(Cc3ccc(OC)c(OC)c3)nc2N)cc1` [ISONAAMINE C], the result (in the assay on Microbotryum violaceum; in assay [Chlorella] fusca; in the assay with Priestia megaterium; in [1]; in the assay with Mycotypha microspora; in the assay on Escherichia coli) was inactive. Further, the GI50 in assay [2] stood at 5.3 µg/mL (≈ 15 µM); in the assay on HepG2 it was 2.2 µg/mL (≈ 6.22 µM); with Huh-7 it was 2.1 µg/mL (≈ 5.94 µM).

The record behind these values is ChEMBL document CHEMBL1150617, “New and biologically active imidazole alkaloids from two sponges of the genus Leucetta” (2002).
